Experimental data published in ChEMBL document CHEMBL3792280, “Design and synthesis of novel quinoxaline derivatives as potential candidates for treatment of multidrug-resistant and latent tuberculosis” (Bioorg Med Chem Lett, 2016).
≈ marks a conversion by molar mass, not a printed value.

How the values were obtained:
[1] = system: Mycobacterium tuberculosis; test: Antimicrobial activity against Mycobacterium tuberculosis H37Rv ATCC 27294 infected in mouse J774 cells assessed as log reduction in bacterial burden at 10 times lower MIC measured 7 days postinfection relative to control; assay type: functional
Method in brief: (§1)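 Macrophages infected with H37Rv and treated at three concentrations 10-fold apart, chosen from the primary-screen H37Rv data. The middle concentration brackets the reported MIC, with the others ten-fold below and ten-fold above it. Read-out is log-reduction of intracellular bacterial burden.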

[2] = system: Mycobacterium tuberculosis; test: Antimicrobial activity against Mycobacterium tuberculosis H37Rv SRI 1345 after 7 days; assay type: functional; settings: H37Rv SRI 1345, 168 h
Method in brief: (§2)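 MIC in µg/mL, retested on susceptible H37Rv (SRI 1345) in the same panel as single-drug-resistant strains: isoniazid-, rifampin- and ofloxacin-resistant. Percent inhibition recorded at the MIC concentration. Ratio taken as MIC H37Rv / MIC resistant strain.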

[3] = system: Mycobacterium tuberculosis; test: Ratio of MBC for Mycobacterium tuberculosis H37Rv SRI 1345 to MIC for Mycobacterium tuberculosis H37Rv SRI 1345; assay type: functional
Method in brief: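 MBC read from colony-forming unit counts; ratio computed as MBC / MIC against H37Rv.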

[4] = system: Mycobacterium tuberculosis; test: Antimicrobial activity against Mycobacterium tuberculosis H37Rv SRI 1345 assessed as growth inhibition at MIC after 7 days; assay type: functional; method in brief: as §2
[5] = system: Mycobacterium tuberculosis; test: Antimicrobial activity against Mycobacterium tuberculosis H37Rv ATCC 27294 infected in mouse J774 cells assessed as growth inhibition at 10 times lower MIC measured 7 days postinfection; assay type: functional; method in brief: as §1
[6] = system: Mycobacterium tuberculosis; test: Ratio of MIC for Mycobacterium tuberculosis H37Rv SRI 1345 to MIC for non-replicating Mycobacterium tuberculosis H37Rv SRI 1345; assay type: functional
Method in brief: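 Non-replicating bacilli tested by Low Oxygen Recovery Assay (LORA); ratio computed as MIC H37Rv / LORA MIC.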

[7] = system: Mycobacterium tuberculosis; test: Antimicrobial activity against Mycobacterium tuberculosis H37Rv ATCC 27294 incubated for 7 days by BacTiter-Glo cell viability assay; assay type: functional, organism-based; settings: for MIC: H37Rv ATCC 27294, 168 h; for IC50 / IC90: H37Rv ATCC 27294, BacTiter-Glo, 168 h
[8] = system: Mycobacterium tuberculosis; test: Antimicrobial activity against Mycobacterium tuberculosis H37Rv ATCC 27294 infected in mouse J774 cells assessed as log reduction in bacterial burden at 10 times lower MIC measured 7 days postinfection relative to rifampicin; assay type: functional; method in brief: as §1
[9] = system: Mycobacterium tuberculosis; test: Antimicrobial activity against Mycobacterium tuberculosis H37Rv ATCC 27294 infected in mouse J774 cells assessed as log reduction in bacterial burden at MIC measured 7 days postinfection relative to control; assay type: functional; method in brief: as §1
J774 [10] = test: Cytotoxicity against mouse J774 cells assessed as cell viability at 10 times MIC by MTT assay relative to control; assay type: cell-based
[11] = system: Mycobacterium tuberculosis; test: Antimicrobial activity against Mycobacterium tuberculosis H37Rv SRI 1345 assessed as inhibition of visual growth after 18 to 24 hrs; assay type: functional; settings: read-out: MBC99.9
J774 [12] = test: Cytotoxicity against mouse J774 cells assessed as cell viability at 10 times lower MIC by MTT assay relative to control; assay type: cell-based
J774 [13] = test: Cytotoxicity against mouse J774 cells assessed as cell viability at MIC by MTT assay relative to control; assay type: cell-based
[14] = system: Mycobacterium tuberculosis; test: Antimicrobial activity against Mycobacterium tuberculosis H37Rv ATCC 27294 infected in mouse J774 cells assessed as log reduction in bacterial burden at 10 times MIC measured 7 days postinfection relative to control; assay type: functional; method in brief: as §1
[15] = system: Mycobacterium tuberculosis; test: Antimicrobial activity against non-replicating Mycobacterium tuberculosis H37Rv SRI 1345 assessed as inhibition of visual growth incubated for 7 days under anaerobic condition by low oxygen recovery assay; assay type: functional; settings: H37Rv SRI 1345, 168 h

SMILES	MIC [7]	IC50 [7]	IC90 [7]	also measured
COC(=O)c1c(C(F)(F)F)[n+]([O-])c2ccc(N3CCN(c4ccc(F)cc4)CC3)cc2[n+]1[O-]	1.6 µM (≈ 0.746 µg/mL)	0.5 µM	0.8 µM	log reduction in bacterial burden [1]: 1.43; MIC [2]: 1.5 µg/mL (≈ 3.22 µM); Ratio [3]: 2.6; growth inhibition (GI) [4]: 78%; growth inhibition (GI) [5]: >90%; Ratio [6]: 4; Log reduction in bacterial burden relative to rifampicin [8]: 3; log reduction in bacterial burden [9]: 1.41; Activity (J774 [10]): 47%; MBC [11]: 4 µg/mL (≈ 8.58 µM); Activity (J774 [12]): 60%; Activity (J774 [13]): 64%; log reduction in bacterial burden [14]: 3.86; MIC [15]: 0.375 µg/mL (≈ 0.804 µM)
O=C(c1ccc(F)cc1)c1c(C(F)(F)F)[n+]([O-])c2ccc(F)cc2[n+]1[O-]	6.2 µM (≈ 2.3 µg/mL)	3.1 µM	4 µM	–
CC(=O)c1c(C(F)(F)F)[n+]([O-])c2cc(F)c(N3CCCCC3)cc2[n+]1[O-]	1.6 µM (≈ 0.597 µg/mL)	1 µM	1.5 µM	log reduction in bacterial burden [1]: 1.74; MIC [2]: 1 µg/mL (≈ 2.68 µM); growth inhibition (GI) [4]: 78%; growth inhibition (GI) [5]: >90%; Log reduction in bacterial burden relative to rifampicin [8]: 3; log reduction in bacterial burden [9]: 1.5; Activity (J774 [10]): 65%; Activity (J774 [12]): 83%; Activity (J774 [13]): 53%; log reduction in bacterial burden [14]: 2.66; MIC [15]: > 8 µg/mL
NNC(=O)c1ccncc1 [ISONIAZID]	0.3 µM (≈ 0.0411 µg/mL)	0.1 µM	0.2 µM	–
CC(=O)c1c(C(F)(F)F)[n+]([O-])c2cc(F)c(N3CCC(O)CC3)cc2[n+]1[O-]	12.5 µM (≈ 4.87 µg/mL)	5.4 µM	10.7 µM	–
CC(C)C(=O)c1c(C(F)(F)F)nc2cc(N3CCOCC3)c(N3CCOCC3)cc2[n+]1[O-]	25 µM (≈ 11.4 µg/mL)	8.3 µM	17.9 µM	–
Cc1c(C(=O)/C=C/c2ccccc2)[n+]([O-])c2cc(Cl)ccc2[n+]1[O-]	3.1 µM (≈ 1.06 µg/mL)	1.5 µM	1.7 µM	log reduction in bacterial burden [1]: 2.11; growth inhibition (GI) [4]: 80%; growth inhibition (GI) [5]: >99%; Log reduction in bacterial burden relative to rifampicin [8]: 3; log reduction in bacterial burden [9]: 1.68; Activity (J774 [10]): 26%; Activity (J774 [12]): 70%; Activity (J774 [13]): 81%; log reduction in bacterial burden [14]: 1.76
Cc1c(C(=O)/C=C/c2ccc([N+](=O)[O-])o2)[n+]([O-])c2cc(Cl)ccc2[n+]1[O-]	25 µM (≈ 9.39 µg/mL)	13.5 µM	20.8 µM	–
O=C(c1ccco1)c1c(C(F)(F)F)nc2cc(Cl)c(N3CCOCC3)cc2[n+]1[O-]	–	> 100 µM	> 100 µM	–
CC(=O)c1c(C(F)(F)F)[n+]([O-])c2cc(F)c(N3CCC(N4CCOCC4)CC3)cc2[n+]1[O-]	12.5 µM (≈ 5.73 µg/mL)	4 µM	7.2 µM	–
O=C(c1ccco1)c1c(C(F)(F)F)[n+]([O-])c2cc(Cl)c(N3CCOCC3)cc2[n+]1[O-]	3.1 µM (≈ 1.38 µg/mL)	1.2 µM	2.1 µM	log reduction in bacterial burden [1]: 1.68; MIC [2]: 2 µg/mL (≈ 4.51 µM); growth inhibition (GI) [4]: 61%; growth inhibition (GI) [5]: >90%; Log reduction in bacterial burden relative to rifampicin [8]: 3; log reduction in bacterial burden [9]: 1.57; Activity (J774 [10]): 37%; Activity (J774 [12]): 88%; log reduction in bacterial burden [14]: 2.67; MIC [15]: 0.25 µg/mL (≈ 0.563 µM)
CC[C@@H](CO)NCCN[C@@H](CC)CO [ETHAMBUTOL]	6.2 µM (≈ 1.27 µg/mL)	1.2 µM	1.8 µM	–
O=C(c1ccc(F)cc1)c1c(C(F)(F)F)[n+]([O-])c2cc(Cl)c(Cl)cc2[n+]1[O-]	6.2 µM (≈ 2.61 µg/mL)	3.6 µM	4.5 µM	–
Cc1c(C(=O)/C=C/c2ccc([N+](=O)[O-])s2)[n+]([O-])c2ccccc2[n+]1[O-]	–	> 100 µM	> 100 µM	–
Cc1ccc2c(c1)[n+]([O-])c(C(=O)/C=C/c1ccccc1)c(C)[n+]2[O-]	25 µM (≈ 8.01 µg/mL)	7.2 µM	14.7 µM	–
Cc1c(C(=O)/C=C/c2ccc([N+](=O)[O-])s2)[n+]([O-])c2cc(Cl)c(Cl)cc2[n+]1[O-]	–	> 100 µM	> 100 µM	–
CCc1nc(N)nc(N)c1-c1ccc(Cl)cc1 [PYRIMETHAMINE]	50 µM (≈ 12.4 µg/mL)	23.6 µM	36 µM	–
N[C@@H]1CONC1=O [CYCLOSERINE]	50 µM (≈ 5.1 µg/mL)	20.8 µM	33.1 µM	–
O=C(c1ccc(F)cc1)c1c(C(F)(F)F)[n+]([O-])c2cc(F)c(F)cc2[n+]1[O-]	12.5 µM (≈ 4.85 µg/mL)	5.2 µM	8 µM	–
Cc1c(C(=O)/C=C/c2ccc([N+](=O)[O-])s2)[n+]([O-])c2cc(Cl)ccc2[n+]1[O-]	25 µM (≈ 9.79 µg/mL)	7.3 µM	13 µM	–
Cc1ccc2c(c1)[n+]([O-])c(C(=O)/C=C/c1ccc([N+](=O)[O-])o1)c(C)[n+]2[O-]	50 µM (≈ 17.8 µg/mL)	29.7 µM	38.1 µM	–
CC(=O)c1c(C(F)(F)F)nc2cc(F)c(N3CCSCC3)cc2[n+]1[O-]	3.1 µM (≈ 1.16 µg/mL)	1.3 µM	1.8 µM	log reduction in bacterial burden [1]: 2.17; MIC [2]: 0.75 µg/mL (≈ 2 µM); growth inhibition (GI) [4]: 51%; growth inhibition (GI) [5]: >99%; Log reduction in bacterial burden relative to rifampicin [8]: 3; log reduction in bacterial burden [9]: 1.66; Activity (J774 [10]): 26%; Activity (J774 [12]): 70%; Activity (J774 [13]): 81%; log reduction in bacterial burden [14]: 1.76; MIC [15]: > 12 µg/mL
O=C(c1ccc(F)cc1)c1c(C(F)(F)F)[n+]([O-])c2ccc(Cl)cc2[n+]1[O-]	6.2 µM (≈ 2.4 µg/mL)	3.7 µM	4.5 µM	–
Cc1c(C(=O)/C=C/c2ccc([N+](=O)[O-])o2)[n+]([O-])c2ccccc2[n+]1[O-]	25 µM (≈ 8.53 µg/mL)	17.3 µM	24.6 µM	–
CCOC(=O)c1c(C(F)(F)F)nc2cc(Cl)c(N3CCOCC3)cc2[n+]1[O-]	–	> 100 µM	> 100 µM	–
NCC[C@H](O)C(=O)N[C@@H]1C[C@H](N)[C@@H](O[C@H]2O[C@H](CN)[C@@H](O)[C@H](O)[C@H]2O)[C@H](O)[C@H]1O[C@H]1O[C@H](CO)[C@@H](O)[C@H](N)[C@H]1O [AMIKACIN]	0.2 µM (≈ 0.117 µg/mL)	0.102 µM	0.141 µM	–
CO[C@H]1/C=C/O[C@@]2(C)Oc3c(C)c(O)c4c(O)c(c(/C=N/N5CCN(C)CC5)c(O)c4c3C2=O)NC(=O)/C(C)=C\C=C\[C@H](C)[C@H](O)[C@@H](C)[C@@H](O)[C@@H](C)[C@H](OC(C)=O)[C@@H]1C [RIFAMPIN]	0.04 µM (≈ 0.0329 µg/mL)	0.02 µM	0.03 µM	log reduction in bacterial burden [1]: 0.48; MIC [2]: 0.05 µg/mL (≈ 0.0608 µM); Ratio [3]: 15.6; growth inhibition (GI) [4]: 55%; log reduction in bacterial burden [9]: 1.73; Activity (J774 [10]): 80%; MBC [11]: 0.78 µg/mL (≈ 0.948 µM); Activity (J774 [12]): 93%; Activity (J774 [13]): 87%; log reduction in bacterial burden [14]: 2.68; MIC [15]: 0.39 µg/mL (≈ 0.474 µM)
Cc1c(C(=O)/C=C/c2ccccc2)[n+]([O-])c2ccccc2[n+]1[O-]	12.5 µM (≈ 3.83 µg/mL)	5.8 µM	11.5 µM	–
CC(=O)c1c(C(F)(F)F)[n+]([O-])c2cc(N3CCCCC3)c(N3CCCCC3)cc2[n+]1[O-]	6.2 µM (≈ 2.72 µg/mL)	2.2 µM	4.6 µM	–
Cc1ccc2c(c1)[n+]([O-])c(C(=O)/C=C/c1ccc([N+](=O)[O-])s1)c(C)[n+]2[O-]	–	> 100 µM	> 100 µM	–
